# Reference: ChEMBL document CHEMBL4376814, “Novel cyclin-dependent kinase 9 (CDK9) inhibitor with suppression of cancer stemness activity against non-small-cell lung cancer” (Eur J Med Chem, 2019)
# The source made the active and inactive calls. The rule behind the calls is not given here.
# How the values were obtained:
# CDK9/cyclin T1 = CDK9/cyclin T1 (Homo sapiens, UniProt P50750); assay: Inhibition of recombinant full-length human CDK9/cyclinT1 using KTFCGTPEYLAPEVRREPRILSEEEQEMFRDFDYIADWC peptide as substrate measured after 40 mins in presence of [gamma33P]ATP by scintillation counting method; type: protein-complex assay
# CDK9/cyclin T1, sequence (O60563 whole entry): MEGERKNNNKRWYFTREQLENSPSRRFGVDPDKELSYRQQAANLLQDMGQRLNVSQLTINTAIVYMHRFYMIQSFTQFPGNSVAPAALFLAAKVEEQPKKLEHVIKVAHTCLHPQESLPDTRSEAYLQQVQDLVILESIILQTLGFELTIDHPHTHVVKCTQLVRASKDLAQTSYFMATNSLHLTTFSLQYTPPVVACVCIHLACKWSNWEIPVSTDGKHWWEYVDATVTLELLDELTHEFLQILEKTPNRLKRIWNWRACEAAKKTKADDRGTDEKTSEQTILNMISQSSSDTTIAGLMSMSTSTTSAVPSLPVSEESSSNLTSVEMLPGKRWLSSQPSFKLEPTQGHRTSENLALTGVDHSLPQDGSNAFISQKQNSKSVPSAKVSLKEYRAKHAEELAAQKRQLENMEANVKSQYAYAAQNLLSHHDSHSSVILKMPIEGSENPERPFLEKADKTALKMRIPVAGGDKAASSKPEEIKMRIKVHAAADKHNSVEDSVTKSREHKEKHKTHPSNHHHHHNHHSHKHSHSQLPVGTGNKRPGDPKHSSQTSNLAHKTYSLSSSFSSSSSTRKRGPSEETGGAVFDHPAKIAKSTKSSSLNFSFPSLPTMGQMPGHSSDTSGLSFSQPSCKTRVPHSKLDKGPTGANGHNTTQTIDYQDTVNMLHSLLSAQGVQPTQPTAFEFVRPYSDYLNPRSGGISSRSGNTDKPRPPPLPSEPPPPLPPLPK
# CDK9/cyclin T1, sequence (P50750 whole entry): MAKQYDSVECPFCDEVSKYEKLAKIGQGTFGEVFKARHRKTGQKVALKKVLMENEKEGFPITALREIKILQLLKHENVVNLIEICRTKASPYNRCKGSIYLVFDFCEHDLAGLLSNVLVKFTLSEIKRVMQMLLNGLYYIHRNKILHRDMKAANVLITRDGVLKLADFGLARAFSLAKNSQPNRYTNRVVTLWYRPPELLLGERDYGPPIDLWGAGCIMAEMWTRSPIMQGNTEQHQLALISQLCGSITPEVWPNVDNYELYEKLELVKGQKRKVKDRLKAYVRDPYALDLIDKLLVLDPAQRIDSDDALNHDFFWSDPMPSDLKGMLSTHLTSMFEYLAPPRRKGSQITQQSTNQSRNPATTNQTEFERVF
# Summary of the method: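 IC50 against CDK9/cyclin T1, determined by the outsourced Eurofins KinaseProfiler service. Values are the mean of two independent experiments.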
# A549 = assay: Induction of apoptosis in human A549 cells assessed as late apoptotic cells at 0.25 uM after 48 hrs by AnnexinV-FITC/PI staining-based flow cytometric analysis (reference value: 7.66%); type: functional
# NCI-H1299 [1] = assay: Induction of apoptosis in human H1299 cells assessed as late apoptotic cells at 1 uM after 48 hrs by AnnexinV-FITC/PI staining-based flow cytometric analysis (reference value: 1.77%); type: functional
# NCI-H1299 [2] = assay: Induction of apoptosis in human H1299 cells assessed as late apoptotic cells at 0.5 uM after 48 hrs by AnnexinV-FITC/PI staining-based flow cytometric analysis (reference value: 1.77%); type: functional
# NCI-H1299 [3] = assay: Antitumour activity against human H1299 cells xenografted in Balb/c mouse assessed as inhibition of tumour growth at 20 mg/kg, po administered for 21 days by digital caliper method relative to control; type: functional; details: 504 h, read-out: TGI
# Summary of the method: (§1)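 Female nude mice, 6-8 weeks old, injected subcutaneously with 1×10^6 H1299 cells (100 µL of a 1×10^7/mL suspension in serum-free medium). At 100-120 mm3, randomized into groups of 5. Dosed orally each day for 21 days with drug dissolved in DMSO, or with vehicle. Caliper measurements and body weight taken every other day. Volume = short²×long×0.5. Growth inhibition based on change in volume relative to vehicle. Tumours weighed at the end.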
# NCI-H1299 [4] = assay: Antitumour activity against human H1299 cells xenografted in Balb/c mouse assessed as tumour weight at 80 mg/kg, po after 21 days by digital caliper method (reference value: 2.17 g); type: functional; summary of the method: as §1
# [5] = target: Tyrosine-protein kinase ABL1 (Homo sapiens) (UniProt P00519); assay: Inhibition of human ABL1 at 1 uM using EAIYAAPFAKKK as substrate measured after 40 mins by [gamma33P]ATP by scintillation counting method relative to control
# Summary of the method: (§2)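 Percent inhibition of kinase activity at a single compound concentration, measured by the outsourced Eurofins KinaseProfiler panel. Values are the mean of two independent experiments.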
# [6] = target: Activin receptor type-2A (Homo sapiens) (UniProt P27037); assay: Inhibition of recombinant human ACTR2 (162 to end residues) at 1 uM using casein as substrate measured after 120 mins in presence of [gamma33P]ATP by scintillation counting method relative to control
# Activin receptor type-2A (Homo sapiens), sequence (P27037 whole entry): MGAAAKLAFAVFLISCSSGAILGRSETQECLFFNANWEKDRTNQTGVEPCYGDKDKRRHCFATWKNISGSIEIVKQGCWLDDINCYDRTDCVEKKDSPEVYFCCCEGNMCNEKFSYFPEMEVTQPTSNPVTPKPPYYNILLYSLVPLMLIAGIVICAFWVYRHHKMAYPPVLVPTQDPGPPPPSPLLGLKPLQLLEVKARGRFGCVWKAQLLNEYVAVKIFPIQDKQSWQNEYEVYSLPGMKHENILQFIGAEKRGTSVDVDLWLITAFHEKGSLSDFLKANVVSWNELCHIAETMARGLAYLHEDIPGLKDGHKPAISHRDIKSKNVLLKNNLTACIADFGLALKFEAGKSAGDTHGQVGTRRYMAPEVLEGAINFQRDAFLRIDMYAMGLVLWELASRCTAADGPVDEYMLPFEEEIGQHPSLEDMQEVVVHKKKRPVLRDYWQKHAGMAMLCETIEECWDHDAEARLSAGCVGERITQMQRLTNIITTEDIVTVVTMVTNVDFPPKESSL
# [7] = target: 5'-AMP-activated protein kinase catalytic subunit alpha-1 (Homo sapiens) (UniProt Q13131); assay: Inhibition of full length recombinant human AMPK alpha1 at 1 uM using AMARAASAAALARRR as substrate measured after 40 mins in presence of [gamma33P]ATP by scintillation counting method relative to control
# Summary of the method: (§3)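 Single-point inhibition at 1 µM was measured in the Eurofins KinaseProfiler panel. Values are the mean of two independent experiments.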
# [8] = target: FKBP12A/mTOR (Homo sapiens) (UniProt P62942+P42345); assay: Inhibition of recombinant full-length human mTOR/FKBP12 at 1 uM measured after 40 mins in presence of [gamma33P]ATP by scintillation counting method relative to control; type: protein-complex assay
# FKBP12A/mTOR (Homo sapiens), sequence (P62942 2-108 limits assumed, other chains not shown): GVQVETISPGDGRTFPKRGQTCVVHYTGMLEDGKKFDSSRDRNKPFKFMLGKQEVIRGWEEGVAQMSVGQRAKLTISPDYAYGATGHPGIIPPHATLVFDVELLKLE
# [9] = target: Casein kinase I isoform gamma-2 (Homo sapiens) (UniProt P78368); assay: Inhibition of recombinant human CK1gamma2 (18 to end residues) at 1 uM using KRRRALS(p)VASLPGL as substrate measured after 40 mins in presence of [gamma33P]ATP by scintillation counting method relative to control
# Casein kinase I isoform gamma-2 (Homo sapiens), sequence (P78368 whole entry, looked up, the tested form may be a part, canonical isoform): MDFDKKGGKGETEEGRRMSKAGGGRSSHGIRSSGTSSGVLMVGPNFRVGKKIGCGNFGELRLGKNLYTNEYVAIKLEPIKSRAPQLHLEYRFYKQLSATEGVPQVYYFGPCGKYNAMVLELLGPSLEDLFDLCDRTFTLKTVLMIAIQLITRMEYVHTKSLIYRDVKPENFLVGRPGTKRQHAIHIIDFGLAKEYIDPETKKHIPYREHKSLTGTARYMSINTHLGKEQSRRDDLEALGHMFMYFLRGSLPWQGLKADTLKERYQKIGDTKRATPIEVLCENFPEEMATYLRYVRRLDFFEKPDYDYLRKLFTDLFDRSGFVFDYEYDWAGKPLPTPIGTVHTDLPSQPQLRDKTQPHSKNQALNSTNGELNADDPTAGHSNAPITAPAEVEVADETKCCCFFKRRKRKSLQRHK
# [10] = target: Serine/threonine-protein kinase Nek9 (Homo sapiens) (UniProt Q8TD19); assay: Inhibition of recombinant human NEK9 (1 to 324 residues) at 1 uM using myelin basic protein as substrate measured after 40 mins in presence of [gamma33P]ATP by scintillation counting method relative to control
# [11] = target: Dual specificity tyrosine-phosphorylation-regulated kinase 2 (Homo sapiens) (UniProt Q92630); assay: Inhibition of recombinant full-length human DYRK2 at 1 uM using casein as substrate measured after 40 mins in presence of [gamma33P]ATP by scintillation counting method relative to control
# [12] = tested on: Eukaryotic elongation factor 2 kinase (Homo sapiens), O00418 [H23R]; assay: Inhibition of recombinant human EEF2K H23R mutant (2 to end residues) at 1 uM using RKKFGESEKTKTKEFL as substrate measured after 40 mins in presence of [gamma33P]ATP by scintillation counting method relative to control
# [13] = tested on: eIF-2-alpha kinase GCN2 (Homo sapiens), Q9P2K8 [E556G]; assay: Inhibition of recombinant full-length human GCN2 E556G mutant at 1 uM using RSRSRSRSRSRSRSR as substrate measured after 40 mins in presence of [gamma33P]ATP by scintillation counting method relative to control
# [14] = target: SRSF protein kinase 1 (Homo sapiens) (UniProt Q96SB4); assay: Inhibition of human SRPK1 (2 to end residues) at 1 uM using RSRSRSRSRSRSRSR as substrate measured after 40 mins in presence of [gamma33P]ATP by scintillation counting method relative to control; summary of the method: as §3
# [15] = target: Mitogen-activated protein kinase kinase kinase 7 (Homo sapiens) (UniProt O43318); assay: Inhibition of human TAK1 (1 to 303 residues) at 1 uM using casein as substrate measured after 40 mins in presence of [gamma33P]ATP by scintillation counting method relative to control; summary of the method: as §2
# Mitogen-activated protein kinase kinase kinase 7 (Homo sapiens), sequence (O43318 whole entry, the tested form may be a part): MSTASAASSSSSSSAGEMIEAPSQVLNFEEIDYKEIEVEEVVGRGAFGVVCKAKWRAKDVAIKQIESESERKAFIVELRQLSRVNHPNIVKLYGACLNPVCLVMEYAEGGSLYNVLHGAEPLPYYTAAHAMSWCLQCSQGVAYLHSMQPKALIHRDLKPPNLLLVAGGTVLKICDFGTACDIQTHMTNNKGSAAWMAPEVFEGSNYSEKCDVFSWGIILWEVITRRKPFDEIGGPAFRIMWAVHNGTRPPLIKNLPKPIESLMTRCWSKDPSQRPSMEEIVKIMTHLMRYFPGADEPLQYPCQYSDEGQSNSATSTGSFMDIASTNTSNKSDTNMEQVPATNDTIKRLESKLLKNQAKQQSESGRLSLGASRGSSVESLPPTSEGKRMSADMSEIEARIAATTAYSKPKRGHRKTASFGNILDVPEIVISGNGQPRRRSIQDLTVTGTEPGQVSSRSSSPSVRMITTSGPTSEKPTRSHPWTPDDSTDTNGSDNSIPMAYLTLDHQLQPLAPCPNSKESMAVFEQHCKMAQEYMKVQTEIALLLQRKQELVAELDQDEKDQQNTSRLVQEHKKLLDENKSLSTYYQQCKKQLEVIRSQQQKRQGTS
# [16] = target: Serine/threonine-protein kinase WNK2 (Homo sapiens) (UniProt Q9Y3S1); assay: Inhibition of recombinant human WNK2 (166 to 489 residues) at 1 uM using MBP as substrate measured after 40 mins in presence of [gamma33P]ATP by scintillation counting method relative to control
# Serine/threonine-protein kinase WNK2 (Homo sapiens), sequence (Q9Y3S1 whole entry, the tested form may be a part): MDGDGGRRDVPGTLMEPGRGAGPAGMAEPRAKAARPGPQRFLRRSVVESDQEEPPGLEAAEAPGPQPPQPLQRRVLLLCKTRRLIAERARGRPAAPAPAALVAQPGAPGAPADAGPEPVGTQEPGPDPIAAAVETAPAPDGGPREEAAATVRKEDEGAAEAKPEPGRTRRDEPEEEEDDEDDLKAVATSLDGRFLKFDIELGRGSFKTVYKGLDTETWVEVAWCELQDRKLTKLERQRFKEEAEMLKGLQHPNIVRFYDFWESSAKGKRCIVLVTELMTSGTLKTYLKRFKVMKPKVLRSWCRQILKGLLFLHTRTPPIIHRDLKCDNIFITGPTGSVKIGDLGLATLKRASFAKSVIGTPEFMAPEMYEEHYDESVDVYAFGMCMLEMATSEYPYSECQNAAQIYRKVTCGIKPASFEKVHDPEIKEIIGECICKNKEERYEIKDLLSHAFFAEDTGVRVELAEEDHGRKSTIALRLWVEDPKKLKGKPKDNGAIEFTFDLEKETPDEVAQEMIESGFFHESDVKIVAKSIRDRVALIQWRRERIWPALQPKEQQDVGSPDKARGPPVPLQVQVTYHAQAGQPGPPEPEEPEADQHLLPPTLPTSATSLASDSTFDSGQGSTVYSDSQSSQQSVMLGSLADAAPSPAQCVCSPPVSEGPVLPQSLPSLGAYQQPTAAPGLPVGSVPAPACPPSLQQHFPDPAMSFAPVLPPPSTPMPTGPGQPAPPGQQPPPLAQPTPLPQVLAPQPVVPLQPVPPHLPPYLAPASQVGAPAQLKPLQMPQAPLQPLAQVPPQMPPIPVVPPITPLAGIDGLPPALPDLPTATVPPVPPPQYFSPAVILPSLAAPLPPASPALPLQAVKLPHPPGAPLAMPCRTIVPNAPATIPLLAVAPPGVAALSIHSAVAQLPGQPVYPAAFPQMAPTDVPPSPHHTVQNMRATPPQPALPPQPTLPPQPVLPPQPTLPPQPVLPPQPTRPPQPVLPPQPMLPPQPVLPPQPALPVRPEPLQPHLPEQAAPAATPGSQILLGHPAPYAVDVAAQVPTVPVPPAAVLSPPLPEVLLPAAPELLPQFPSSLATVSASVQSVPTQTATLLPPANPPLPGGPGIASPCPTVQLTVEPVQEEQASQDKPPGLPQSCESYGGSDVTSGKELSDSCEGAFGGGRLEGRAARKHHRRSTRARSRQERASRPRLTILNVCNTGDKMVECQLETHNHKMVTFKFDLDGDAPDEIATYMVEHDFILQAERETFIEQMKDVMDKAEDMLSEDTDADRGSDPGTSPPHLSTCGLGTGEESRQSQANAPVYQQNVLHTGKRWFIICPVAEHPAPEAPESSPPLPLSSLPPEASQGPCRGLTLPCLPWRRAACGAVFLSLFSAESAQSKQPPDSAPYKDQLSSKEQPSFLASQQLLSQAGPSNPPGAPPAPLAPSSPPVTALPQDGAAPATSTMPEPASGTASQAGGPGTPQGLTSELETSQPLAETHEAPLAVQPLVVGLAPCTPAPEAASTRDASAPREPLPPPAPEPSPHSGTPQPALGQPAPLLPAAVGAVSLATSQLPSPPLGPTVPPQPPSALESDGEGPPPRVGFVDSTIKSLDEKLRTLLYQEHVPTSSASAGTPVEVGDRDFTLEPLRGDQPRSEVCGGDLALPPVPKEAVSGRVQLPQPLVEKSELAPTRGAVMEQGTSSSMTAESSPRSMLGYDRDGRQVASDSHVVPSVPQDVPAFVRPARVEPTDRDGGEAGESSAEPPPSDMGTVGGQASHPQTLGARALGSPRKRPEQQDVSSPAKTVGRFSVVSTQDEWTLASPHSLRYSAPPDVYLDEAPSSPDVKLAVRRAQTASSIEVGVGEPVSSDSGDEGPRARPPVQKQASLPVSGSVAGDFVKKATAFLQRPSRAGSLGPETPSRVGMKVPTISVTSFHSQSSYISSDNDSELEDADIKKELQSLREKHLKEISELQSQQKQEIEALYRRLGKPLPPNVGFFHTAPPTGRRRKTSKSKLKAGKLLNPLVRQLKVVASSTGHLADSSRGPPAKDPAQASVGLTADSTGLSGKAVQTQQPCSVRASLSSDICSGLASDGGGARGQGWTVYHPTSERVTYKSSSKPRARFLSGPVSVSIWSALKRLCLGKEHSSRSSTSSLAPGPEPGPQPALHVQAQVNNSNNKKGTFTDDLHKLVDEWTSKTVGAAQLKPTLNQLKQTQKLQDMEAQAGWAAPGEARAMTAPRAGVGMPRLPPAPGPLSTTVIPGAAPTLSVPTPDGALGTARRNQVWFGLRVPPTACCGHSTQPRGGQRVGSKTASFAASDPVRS
# [17] = tested on: PI3-kinase p110-alpha/p85-alpha (Homo sapiens), P27986+P42336 [E542K]; assay: Inhibition of recombinant full-length human PI3K p110alpha/p85alpha E542K mutant at 1 uM using phosphatidylinositol-4, 5-bisphosphate as substrate measured after 40 mins by HTRF assay relative to control
# NCI-H1299 [18] = assay: Induction of cell cycle arrest in human H1299 cells assessed as accumulation of cells at G0/G1 phase at 1 uM after 24 hrs by propidium iodide/RNase staining based flow cytometric analysis; type: functional
# Summary of the method: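 A549 and H1299 plated at 5×10^5 cells/mL in 6-well plates, treated after adherence for 24 h. Washed with PBS, fixed overnight in ice-cold 75% ethanol, stained with propidium iodide plus RNase A for 30 min at 37 °C, analysed by flow cytometry for phase distribution. Means ± SD, three independent experiments.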
# [19] = target: Cyclin-dependent kinase 9 (Homo sapiens) (UniProt P50750); details: A549, 0.25 uM
smiles,measurement,setting,value
CN(C)C(=O)c1cc2cnc(Nc3ccc(NC(=O)CCCCCCCN=C=S)cc3)nc2n1C1CCCC1,IC50,CDK9/cyclin T1,11 nM
same,Activity,A549,14.5%
same,Activity,NCI-H1299 [1],4.51%
same,Activity,NCI-H1299 [2],3.64%
same,inhibition in vivo at 20 mg/kg,NCI-H1299 [3],62%
same,Activity,NCI-H1299 [4],0.18 g
same,inhibition,[5],88%
same,inhibition,[6],0%
same,inhibition,[7],11%
same,inhibition,[8],-6%
same,inhibition,[9],20%
same,inhibition,[10],41%
same,inhibition,[11],-1%
same,inhibition,[12],-10%
same,inhibition,[13],0%
same,inhibition,[14],12%
same,inhibition,[15],79%
same,inhibition,[16],4%
same,inhibition,[17],10%
same,Activity,NCI-H1299 [18],inactive
same,inhibition,[19],Active
